{"source": "paper PMC8752318", "about": "(Nano Today, 2022)", "key": {"DC 2.4 cells [1]": {"system": "DC 2.4 cells", "experiment": "Cellular uptake inhibition", "type": "cell-based", "conditions": "read-out: inhibition rate of AAS uptake by DCs", "how_it_was_run": "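DC 2.4 cells were grown in DMEM with 10% FBS and penicillin/streptomycin at 37 °C, 5% CO2, then seeded at 5 × 10^5 per well for 24 h. Cells were pretreated 1 h with 5 μM cytochalasin B or cytochalasin D, then given 5 μg Cy5-labelled AAS for 2 h. They were washed in PBS/2% FBS, fixed in 2% paraformaldehyde for 10 min, and Cy5 uptake was read by flow cytometry.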"}, "[2]": {"system": "SARS-CoV-2 B.1.617.2 pseudovirus", "conditions": "in vivo, ip"}, "[3]": {"system": "SARS-CoV-2 B.1.351 pseudovirus", "conditions": "in vivo, ip"}, "STING-dependent IRF3": {"system": "STING-dependent IRF3", "conditions": "ref [44]; cited from earlier work"}, "[4]": {"system": "IKBKE kinase-dependent activity of IRF3", "conditions": "ref [44]; cited from earlier work"}, "[5]": {"conditions": "naked amantadine; ref [33], [54], [55]; cited from earlier work"}, "DC 2.4 cells [6]": {"system": "DC 2.4 cells", "experiment": "DC 2.4 activation by flow cytometry", "type": "cell-based", "conditions": "10 μg/mL, 24 h", "how_it_was_run": "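DC 2.4 cells (1 × 10^6 per well) were cultured 12 h, then exposed to 10 μg test compound or tetrapeptide for 24 h. Staining used DAPI live/dead for viability, anti-CD40 and anti-CD86 for maturation, and anti-IL-4 and anti-TNF-α for function. At least 50,000 cells per sample were read by flow cytometry.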"}, "[7]": {"system": "RIG-I-like receptor (RLR) signaling pathway", "experiment": "Transcriptome sequencing analysis of lymph node immune cells", "type": "in vivo, Balb/c mice", "conditions": "WGCNA; AAS (Fig. 4g) or naked amantadine (Fig S7)"}, "[8]": {"system": "SARS-CoV-2 infection and symptomatology", "conditions": "in vivo; cited from earlier work"}, "[9]": {"system": "immunoregulatory cytokines such as interferons and tumor necrosis factors", "conditions": "in vivo and in vitro, ref [29], [30], [31], [32]; cited from earlier work"}, "[10]": {"conditions": "naked amantadine; ref [33], [54], [55]; cited from earlier work", "remark": "listed apart in the source"}, "animal model": {"system": "animal model", "conditions": "repeated injections with high dose; ref [28]; cited from earlier work"}}}
{"smiles": "C=C1[C@@H](C)[C@H]2[C@H](Cc3ccccc3)NC(=O)[C@]23[C@H](OC(C)=O)/C=C/[C@@](C)(O)C(=O)[C@@H](C)C/C=C/[C@H]3[C@@H]1O", "note": "[cytochalasin D]", "values": [{"measurement": "inhibition at 5 µM", "setting": "DC 2.4 cells [1]", "value": 46, "unit": "%"}]}
{"smiles": "CCn1c(-c2nonc2N)nc2c(C#CC(C)(C)O)ncc(OC[C@H]3CCCNC3)c21", "note": "[GSK690693]", "values": [{"measurement": "decrease of neutralizing antibody against B.1.617.2 vs AAS+RBD group", "setting": "[2]", "value": 6, "unit": "fold"}, {"measurement": "decrease of neutralizing antibody against B.1.351 vs AAS+RBD group", "setting": "[3]", "value": 7, "unit": "fold"}, {"measurement": "inhibition of STING-dependent IRF3 activation", "setting": "STING-dependent IRF3", "value": "inhibit the activation of STING-dependent IRF3"}, {"measurement": "inhibition of IKBKE kinase-dependent activity of IRF3 (GSK690693)", "setting": "[4]", "value": "inhibit the IKBKE kinase-dependent activity of IRF3"}]}
{"smiles": "CN(C)c1ccc(C(=C2C=CC(=[N+](C)C)C=C2)c2ccccc2)cc1.CN(C)c1ccc(C(=C2C=CC(=[N+](C)C)C=C2)c2ccccc2)cc1.O=C(O)C(=O)O.O=C([O-])C(=O)O.O=C([O-])C(=O)O", "note": "[malachite green oxalate]", "values": [{"measurement": "decrease of neutralizing antibody against B.1.351 vs AAS+RBD group", "setting": "[3]", "value": 4, "unit": "fold"}]}
{"smiles": "C=C1[C@@H](C)[C@H]2[C@H](Cc3ccccc3)NC(=O)[C@]23OC(=O)/C=C/[C@H](O)CCC[C@@H](C)C/C=C/[C@H]3[C@@H]1O", "note": "[cytochalasin B]", "values": [{"measurement": "inhibition at 5 µM", "setting": "DC 2.4 cells [1]", "value": 11.7, "unit": "%"}]}
{"smiles": "NC12CC3CC(CC(C3)C1)C2", "note": "[amantadine]", "values": [{"measurement": "water solubility", "setting": "[5]", "value": "unsatisfactory water solubility"}, {"measurement": "immunostimulation activity against immune cells", "setting": "DC 2.4 cells [6]", "value": "possesses the immunostimulation activity"}, {"measurement": "protein-protein interaction (PPI) network key genes", "setting": "[7]", "value": "three RLR signaling pathway-related genes (Oasl2, RIG-I and IRF3) located in the central position"}, {"measurement": "prevention of SARS-CoV-2 infection and symptomatology", "setting": "[8]", "value": "can prevent SARS-CoV-2 infection and symptomatology"}, {"measurement": "secretion of immunoregulatory cytokines", "setting": "[9]", "value": "increase the secretion of multiple immunoregulatory cytokines"}, {"measurement": "half-life period in vivo", "setting": "[10]", "value": "short half-life period"}, {"measurement": "adverse reactions", "setting": "animal model", "value": "not observed"}]}
